NR3A LBD binder – modulators (binders) of human NR3A ligand-binding domain. NR3A LBD differential scanning fluorimetry, Tm shift; 0% = protein alone, 100% = glycine-bound protein. Tm shift relative to glycine control, % at 25 µM. hit rate 2.5% among 340,000. AID 1259313;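 active means melting temperature shift of at least 10% of the positive control shift, at one fixed dose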
XBP1 UPR activ – adaptive UPR (XBP1) activation; hit rate 0.33% among 330,000; AID 463104; CHO-XBP1 luciferase reporter, IRE1-XBP1 UPR activation, luminescence; percent of tunicamycin response, DMSO as zero; activation, % at 20 µM;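 active means versus positive control, 20 µM dose yields 30% or more activation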
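incubation = overnight seeding at 37 °C, 6 h compound treatment at 37 °C | assay system = CHO-XBP1 cells stably carrying IRE1-XBP1-driven luciferase reporter | input = 1000 cells per well | detection = luciferase luminescence | dosing = single point, 20 µM final compound, 1% DMSO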
CHOP inh – inhibitors of CHOP induction in ER stress response. CHO-K1 CHOP-promoter luciferase, tunicamycin-induced, 15-18 h. inhibition, % at 10 µM. hit rate 3.8% among 220,000;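 active means compounds that reduced the stress-induced luciferase reporter signal by more than about 70% of percent inhibition, limit read from the data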
aDG glyco up – increases alpha dystroglycan glycosylation; hit rate 0.22% among 360,000; activation, % at 10 µM; AID 624168; Pro5-aDG cells, alpha-DG glycosylation AlphaScreen (IIH6); 0% Pro5, 100% B10-LARGE cell signal;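 active means activation of at least 8% versus controls, or a plate z-score of at least 8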;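 further: Pro5 are CHO cells carrying HIG-tagged alpha-DG that lacks glycosylation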
MPTP inh – inhibitors of mitochondrial permeability transition pore. isolated mouse mitochondria, Ca2+ swelling absorbance, 30 min. inhibition, % at 10 µM. hit rate 1.4% among 360,000. AID 602449;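 active means inhibition of 50% or more, scaled per plate between neutral and stimulator controls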
CHOP UPR activ – activators of apoptotic arm of unfolded protein response (CHOP). CHO-CHOP luciferase reporter, UPR activation, luminescence; percent of tunicamycin response over DMSO baseline. activation, % at 10 µM. hit rate 0.34% among 330,000;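 active means at 10 µM dose, activation of 40% or more, normalized to positive control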
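Assay system: CHO cells with stable CHOP pathway luciferase reporter; Buffer or medium: F12 plus 10% serum; Times: 16-18 h cell attachment, then 6 h compound exposure, 37 °C; Signal: luciferase luminescence; Read-out basis: percent activation relative to tunicamycin control; Control set: tunicamycin high control, DMSO low control.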
Rh123 counter – membrane potential counter-screen of mitochondrial pore inhibitors; inhibition, % at 10 µM; AID 624504; shares compounds with MPTP inh; hit rate 78% among 5,000; isolated mitochondria, Rhodamine 123 fluorescence; in the data active means inhibition above about 22%
MPTP swell DR – dose response confirmation of mitochondrial permeability transition pore inhibitors | IC50, µM | hit rate 58% among 780 | isolated mitochondria swelling, absorbance | shares compounds with MPTP inh; in the data active means IC50 below about 20 µM
MPTP counter DR – active in counter-screen for permeability transition pore inhibitors; shares compounds with MPTP inh; IC50, µM; hit rate 49% among 780; isolated mitochondria counterscreen, fluorescence read-out; in the data active means IC50 below about 80 µM
Each line names hits and unclear results; the compound was inactive in the other large screens (follow-up assays come after a bar, where shown); ! = a repeat was not active. An excerpt weighted towards active compounds, which were near 5.6% of everything screened.

CC(=O)Nc1nc(-c2ccc(Cl)cc2)ns1	MPTP inh 88 | Rh123 counter 60
CC(=O)OCC1CCCC2=C(C)C(=O)CCC21COC(C)=O (stereo unspecified)	none
CN(CCCNC(=O)CSc1cc(=O)n(C)c2cc(Cl)ccc12)Cc1ccccc1	none
O=c1[nH]nc(Cc2ccc(-c3ccc(Cl)cc3)o2)c2ccccc12	MPTP inh 64.5 | Rh123 counter inactive | MPTP swell DR inactive | MPTP counter DR 10
COCCN1C(=O)N[C@@H](c2ccco2)C(C(=O)OC)=C1C	none (no result: CHOP inh)
O=C1c2c(O)ccc(O)c2C(=O)c2c(NCCNCCO)ccc(NCCNCCO)c21	MPTP inh 106.5! | Rh123 counter inactive
CCOC(=O)c1sc(NC(=O)CSc2nc(-c3ccco3)cc(C(F)(F)F)n2)c(C#N)c1C	MPTP inh 84 | Rh123 counter inactive | MPTP swell DR 4 | MPTP counter DR <2.5
Cc1cc(Nc2cccc(Cl)c2)nc(NCc2ccccc2)n1	CHOP inh 106, MPTP inh 82 | Rh123 counter 87
CC(C1CC1)N(Cc1ccccc1)C(=S)Nc1cccc(C(F)(F)F)c1 (stereo unspecified)	CHOP inh 75, MPTP inh 65 | Rh123 counter 85
Fc1ccc(NC(=S)Nc2cc(-c3ccccc3)[nH]n2)cc1Cl	NR3A LBD binder 26, CHOP inh 70, MPTP inh 66 | Rh123 counter 82
Cc1[nH]n(-c2ccc(Cl)cc2)c(=O)c1/C=N/c1nnc(-c2ccccc2)s1	MPTP inh 104 | Rh123 counter 43
COc1ccc([C@H]2CC(=O)C=C(c3cccc(NC(C)=O)c3)C2)cc1	none (no result: CHOP inh)
Cc1[nH]n(-c2ccc(F)cc2)c(=O)c1/C=N/c1sc2c(c1C#N)CCCC2	CHOP inh 90, MPTP inh 106 | Rh123 counter 25
Cc1ccc(S(=O)(=O)N2CCCCC2C(=O)O)s1 (stereo unspecified)	none
C=CCc1cccc(CNc2cnc3ccccc3c2)c1O	MPTP inh 89 (no result: CHOP inh) | Rh123 counter 84
O=C(NCCC(F)(F)F)c1cccc2c(-c3ccc(F)c(F)c3)coc12	none (no result: NR3A LBD binder, XBP1 UPR activ, CHOP inh, CHOP UPR activ)
COc1ccc(NC(=O)C2(C)CCCN2C(=O)C(C)C)cc1OC (stereo unspecified)	none (no result: NR3A LBD binder, XBP1 UPR activ, CHOP inh, CHOP UPR activ)
Cc1ccc(CNC(=O)c2cc(-c3cc(C)cc(C)c3O)n[nH]2)cc1	NR3A LBD binder 11, MPTP inh 88 | Rh123 counter 73
Cc1c([N+](=O)[O-])nnn1-c1cc(Cl)cc(Cl)c1	none
COc1cccc(C(=O)Nc2cc(C(F)(F)F)ccc2Cl)c1	none
Cc1cccc(CSC(Nc2ccc(F)cc2)=C(C#N)C#N)c1	MPTP inh 97 | Rh123 counter 93
Cc1ccccc1N1C(=O)C(Oc2ccc(Cl)cc2)C1CNCCCOC(C)C (stereo unspecified)	none
O=c1c(O)c(-c2ccc(O)cc2O)oc2cc(O)cc(O)c12	none (no result: NR3A LBD binder, XBP1 UPR activ, aDG glyco up, MPTP inh, CHOP UPR activ)
O=C(Nc1cccc(Cl)c1)Nc1ccc(Br)cc1F	NR3A LBD binder 21, CHOP inh 91, MPTP inh 75 | Rh123 counter 82
Cc1ccc(C)c(NC(=O)CSc2nc(=O)n(CCN3CCOCC3)c3c2CCCC3)c1	none (no result: CHOP inh)
O=C(Nc1nnc(C(F)(F)F)s1)c1ccc(Br)s1	MPTP inh 78 | Rh123 counter 75
O=C(Nc1cc(S(=O)(=O)Nc2ccccc2Cl)ccc1O)c1sc2cc(Cl)ccc2c1Cl	NR3A LBD binder 150, MPTP inh 94 | Rh123 counter inactive
Cc1ccc(SCCC(=O)N/N=C/c2ccccc2O)cc1	MPTP inh 52.2 | Rh123 counter 44.6
O=C(NCc1ccc2c(c1)OCO2)Nc1ccc([N+](=O)[O-])cc1	MPTP inh 81.4 (no result: CHOP inh) | Rh123 counter 83.2
Cc1cccc(C(=O)Nc2nnc(S(=O)(=O)N3CCC(C)CC3)s2)c1	none (no result: CHOP inh)
COc1ccc(OC)c(NC(=O)CN(c2ccc(C(C)C)cc2)S(=O)(=O)c2c(C)noc2C)c1	none
COc1ccc(C(C)(O)c2nc(-c3ccc(S(C)(=O)=O)cc3)cs2)cc1 (stereo unspecified)	none (no result: NR3A LBD binder, XBP1 UPR activ, CHOP inh, CHOP UPR activ)
COc1cccc(-n2nnnc2SCC(=O)Nc2nc3c(s2)CCCC3)c1	none
Cc1nnsc1S(=O)c1ccc(Cl)c(Cl)c1 (stereo unspecified)	none (no result: CHOP inh)
Cc1ccc(S(=O)(=O)N(C)C[C@@H]2Oc3ccc(NS(C)(=O)=O)cc3CC(=O)N([C@H](C)CO)C[C@@H]2C)cc1	none (no result: CHOP inh)
COc1cc(OC)cc(C(=O)N[C@H](C(=O)OCC(=O)N2CCN(S(=O)(=O)c3ccc(C)cc3)CC2)C(C)C)c1	none (no result: XBP1 UPR activ, CHOP inh, CHOP UPR activ)
O=C(O)c1ccccc1C(=O)c1cccc2ccccc12	none (no result: CHOP inh)
Cc1ccc(-n2nnnc2SCC(=O)NC(=O)Nc2ccc3c(c2)OCCO3)cc1	none
C/C(N=Nc1nc2ccccc2s1)=N\Nc1ccccc1O	MPTP inh 91 | Rh123 counter 54
Fc1ccc(NC(=S)Nc2cc(Cl)ccc2Cl)cc1	MPTP inh 58 | Rh123 counter 78
COc1ccc(C=C2C(=O)c3ccccc3C2=O)cc1O	none
Cc1ccc2c(Cl)c(C(=O)NCCc3ccccc3)sc2c1	none
Cc1nn(-c2ccccc2)nc1C(=O)Nc1nnc(C(F)(F)F)s1	MPTP inh 73 | Rh123 counter 79
O=C(CNC(=O)c1cccc(Br)c1)N/N=C/c1cc(Br)cc(Br)c1O	NR3A LBD binder 17, CHOP inh 91, MPTP inh 66 | Rh123 counter inactive
O=c1oc2ccccc2c(Nc2ccc3ccccc3c2)c1[N+](=O)[O-]	MPTP inh 62.5 | Rh123 counter 77.8
COc1ccccc1NC(=O)Nc1ccc(F)c(F)c1	NR3A LBD binder 23, MPTP inh 81 | Rh123 counter 68
O=C(Nc1ccc(Cl)c(Cl)c1)Nc1nnc(CSc2ccccc2)s1	CHOP inh 77, MPTP inh 75 | Rh123 counter 40
CCN(CC)CCN(Cc1cc2cc(C)ccc2[nH]c1=O)C(=O)Nc1ccccc1OC	none
COc1ccc(C(=O)Nc2ccc(C(=O)c3ccccc3)cc2)cc1	MPTP inh 62.4 (no result: CHOP inh) | Rh123 counter 41.0

Source: PubChem BioAssay (several laboratories)
